Source: ChEMBL document CHEMBL2434964, “Novel 1H-pyrrolo[2,3-b]pyridine derivative nortopsentin analogues: synthesis and antitumor activity in peritoneal mesothelioma experimental models” (J Med Chem, 2013)
Calls of active or inactive are those of the source. The calls are words filed in the database; no cut-off is given here.

Tests used:
STO [1] = assay: Induction of apoptosis in human STO cells assessed as increase in caspase 3 activation at 0.3 to 0.6 uM hrs by DEVD-pNA substrate-based spectrofluorometric analysis relative to control; assay type: functional, cell-based
STO [2] = assay: Induction of apoptosis in human STO cells assessed as DNA fragmentation at IC50 by fluorescence microscopy relative to control; assay type: functional, cell-based; details: TDE = time-dependent effect
[3] = Cytotoxicity against human W138 cells assessed as growth inhibition after 72 hrs by MTS assay; assay type: cell-based; details: WI-38, 72 h
Outline: (§1)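 Log-phase cells, 4500 per well, plated 24 h, then given 0.1–100 μM compound for 72 h; vehicle (DMSO) controls. MTS read-out at 490 nm as % of DMSO-treated cells. IC50 taken graphically from the dose-response curve. Eight replicates; mean ± SD of at least three independent experiments.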

Meso2 [4] = assay: Induction of apoptosis in human Meso2 cells assessed as increase in caspase 3 activation at 4 to 8 uM hrs by DEVD-pNA substrate-based spectrofluorometric analysis relative to control; assay type: functional, cell-based
[5] = Cell cycle arrest in human STO cells assessed as accumulation at G2/M phase at IC50 after 72 hrs by propidium iodide staining-based FACS-flow cytometry relative to control; assay type: functional
Mus musculus [6] = assay: Toxicity in athymic nude mouse xenografted with human STO cells assessed as body weight loss at 50 mg/kg, ip qd for 4 to 5 days per week for 3 weeks measured on day 17 post dose; assay type: organism-based; design: dose 50 mg/kg, route intraperitoneal; details: in vivo
Outline: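 Female athymic Swiss nude mice bearing s.c. STO flank xenografts (10⁷ cells). Dosing i.p. qdx4-5/wx3w, starting the day after cell injection. Toxicity recorded as % body weight loss and lethal toxicity. Deaths in treated mice before the first control death were counted as toxic.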

[7] = molecular target: Cyclin-dependent kinase 1/cyclin B1 (Homo sapiens) (UniProt P06493+P14635); assay: Inhibition of CDK1/cyclin B in human STO cells using histone H1 as substrate assessed as histone H1 phosphorylation preincubated at IC50 by immunoprecipitate-based densitometric analysis; assay type: cell-based; details: TDE = time-dependent effect
Outline: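 STO cells exposed at IC50 for 24, 48 and 72 h, with DMSO controls. Lysates immunoprecipitated with anti-cyclin B1, 4 h at 4°C. Precipitates incubated 20 min at 30°C with 3 μg histone H1, MgCl₂, cold ATP and [γ32P]ATP, pH 7.5. Products run on 12% SDS gel and quantified by densitometry as % of DMSO control.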

[8] = molecular target: Glycogen synthase kinase-3 beta (Homo sapiens, UniProt P49841); assay: Inhibition of human GSK-3 beta after 30 mins by fluorescence assay
Outline: (§2)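 Recombinant kinases (CDK1/cyclin B; GSK3β) in Omnia fluorescence assay with peptide substrate, ATP and DTT in kinase buffer, run 30 min at 30°C. Compound range 0.05-50 μM. Fluorescence read at ex 360/em 485 nm. IC50 taken graphically; mean ± SD of three independent experiments.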

Meso2 [9] = assay: Potentiation of paclitaxel-induced cytotoxicity in human Meso2 cells assessed as inhibition of cell survival at 2 to 8 uM after 72 hrs by MTS assay; assay type: functional, cell-based
Outline: (§3)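 Paclitaxel given for 24 h, then test compound added for 72 h more. Fixed paclitaxel:compound ratios were 1:100 in STO and 1:333 in MesoII. Survival by MTS at 490 nm. Expected additive effect taken as the product of single-agent effects. Interaction scored by Chou–Talalay combination index (<1 synergy).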

[10] = Antitumor activity against human STO cells xenografted in athymic nude mouse assessed as tumor volume inhibition at 50 mg/kg, ip qd for 4 to 5 days per week for 3 weeks measured on day 17 post dose; assay type: functional; details: route intraperitoneal
Outline: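 Female athymic Swiss nude mice, 8-10 weeks old; 10⁷ exponentially growing STO cells injected s.c. into right flank. Dosing i.p. qdx4-5/wx3w, starting the day after cell injection. Tumor volume = d²xD/2. TVI% = 100-(mean TV treated/mean TV control x 100), read 17 days after end of treatment (day 35). Two-tailed Student's t test.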

Meso2 [11] = assay: Induction of apoptosis in human Meso2 cells assessed as DNA fragmentation at IC50 by fluorescence microscopy relative to control; assay type: functional, cell-based; details: TDE = time-dependent effect
[12] = Cell cycle arrest in human STO cells assessed as increase in sub-G1 phase accumulation at IC50 after 72 hrs by propidium iodide staining-based FACS-flow cytometry relative to control; assay type: functional
[13] = Cell cycle arrest in human STO cells assessed as accumulation at G2/M phase at IC50 after 48 hrs by propidium iodide staining-based FACS-flow cytometry relative to control; assay type: functional
Meso2 [14] = assay: Induction of apoptosis in human Meso2 cells assessed as chromatin condensation at IC50 by fluorescence microscopy relative to control; assay type: functional, cell-based; details: TDE = time-dependent effect
[15] = Cell cycle arrest in human Meso2 cells assessed as increase in sub-G1 phase accumulation at IC50 after 72 hrs by propidium iodide staining-based FACS-flow cytometry relative to control; assay type: functional
[16] = Cell cycle arrest in human STO cells assessed as reduction of cells at G1 phase at IC50 after 48 to 72 hrs by propidium iodide staining-based FACS-flow cytometry relative to control; assay type: functional
[17] = Cell cycle arrest in human Meso2 cells assessed as accumulation at G2/M phase at IC50 after 48 hrs by propidium iodide staining-based FACS-flow cytometry relative to control; assay type: functional
[18] = molecular target: Cyclin-dependent kinase 1/cyclin B1 (Homo sapiens, UniProt P06493); assay: Inhibition of human recombinant CDK1/cyclin B after 30 mins by fluorescence assay; assay type: protein-complex assay; outline: as §2
STO [19] = assay: Induction of apoptosis in human STO cells assessed as increase in caspase 3 activation at 0.3 to 0.6 uM hrs by DEVD-pNA substrate-based spectrofluorometric analysis in presence of paclitaxel; assay type: functional, cell-based
STO [20] = assay: Potentiation of paclitaxel-induced cytotoxicity in human STO cells assessed as inhibition of cell survival at 0.15 to 0.6 uM after 72 hrs by MTS assay; assay type: functional, cell-based; outline: as §3
[21] = Cell cycle arrest in human Meso2 cells assessed as accumulation at G2/M phase at IC50 after 72 hrs by propidium iodide staining-based FACS-flow cytometry relative to control; assay type: functional
[22] = Cell cycle arrest in human Meso2 cells assessed as reduction of cells at G1 phase at IC50 after 48 to 72 hrs by propidium iodide staining-based FACS-flow cytometry relative to control; assay type: functional
Mus musculus [23] = assay: Toxicity in athymic nude mouse xenografted with human STO cells assessed as mortality at 50 mg/kg, ip qd for 4 to 5 days per week for 3 weeks measured on day 17 post dose; assay type: organism-based; design: dose 50 mg/kg, route intraperitoneal; details: in vivo
Outline: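 Female athymic Swiss nude mice, 8-10 weeks old, given 10⁷ exponentially growing STO cells s.c. in the right flank. Dosing i.p. qdx4-5/wx3w, starting the day after cell injection. Toxicity was scored as body weight loss and lethal toxicity, reported as toxic deaths per treated group (n=8). Deaths in treated mice before the first control death were counted as toxic.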

[24] = (§4) Cytotoxicity against human STO cells assessed as growth inhibition after 72 hrs by MTS assay; assay type: functional, cell-based; outline: as §1
STO [25] = assay: as §4; assay type: functional, cell-based; outline: as §1
STO [26] = assay: Induction of apoptosis in human STO cells assessed as inhibition of survivin phosphorylation at Thr34 at IC50 by Western blotting analysis; assay type: functional, cell-based
STO [27] = assay: Induction of apoptosis in human STO cells assessed as chromatin condensation at IC50 by fluorescence microscopy relative to control; assay type: functional, cell-based; details: TDE = time-dependent effect
Meso2 [28] = assay: Induction of apoptosis in human Meso2 cells assessed as increase in caspase 3 activation at 4 to 8 uM hrs by DEVD-pNA substrate-based spectrofluorometric analysis in presence of paclitaxel; assay type: functional, cell-based
Homo sapiens = species: Homo sapiens; assay: (§5) Cytotoxicity against human cells Meso2 assessed as growth inhibition after 72 hrs by MTS assay; assay type: functional, cell-based; outline: as §1
[29] = as §5; assay type: functional, cell-based; details: Meso2, 72 h; outline: as §1

Chain of Glycogen synthase kinase-3 beta (P49841 whole entry): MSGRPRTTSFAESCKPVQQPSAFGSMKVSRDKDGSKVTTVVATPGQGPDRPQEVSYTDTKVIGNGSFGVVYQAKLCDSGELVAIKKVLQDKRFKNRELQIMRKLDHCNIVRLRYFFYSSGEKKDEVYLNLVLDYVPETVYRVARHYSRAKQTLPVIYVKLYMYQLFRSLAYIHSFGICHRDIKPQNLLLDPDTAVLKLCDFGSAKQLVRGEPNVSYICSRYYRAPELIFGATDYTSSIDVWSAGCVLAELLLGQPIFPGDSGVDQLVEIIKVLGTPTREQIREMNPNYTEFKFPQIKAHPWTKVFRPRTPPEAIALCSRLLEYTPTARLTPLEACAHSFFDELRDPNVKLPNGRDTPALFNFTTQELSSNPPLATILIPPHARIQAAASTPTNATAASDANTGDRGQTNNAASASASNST
Chain of Cyclin-dependent kinase 1/cyclin B1 (Homo sapiens) (P06493 whole entry, looked up): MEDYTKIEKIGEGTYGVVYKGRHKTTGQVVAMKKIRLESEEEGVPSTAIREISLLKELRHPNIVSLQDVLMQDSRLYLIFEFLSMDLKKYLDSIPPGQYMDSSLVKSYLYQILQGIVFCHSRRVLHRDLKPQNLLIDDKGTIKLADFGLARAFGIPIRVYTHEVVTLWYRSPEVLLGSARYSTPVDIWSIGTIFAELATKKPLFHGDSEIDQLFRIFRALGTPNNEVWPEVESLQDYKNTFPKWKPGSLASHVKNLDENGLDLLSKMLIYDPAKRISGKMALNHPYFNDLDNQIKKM
Chain of Cyclin-dependent kinase 1/cyclin B1 (Homo sapiens) (P14635 whole entry, looked up): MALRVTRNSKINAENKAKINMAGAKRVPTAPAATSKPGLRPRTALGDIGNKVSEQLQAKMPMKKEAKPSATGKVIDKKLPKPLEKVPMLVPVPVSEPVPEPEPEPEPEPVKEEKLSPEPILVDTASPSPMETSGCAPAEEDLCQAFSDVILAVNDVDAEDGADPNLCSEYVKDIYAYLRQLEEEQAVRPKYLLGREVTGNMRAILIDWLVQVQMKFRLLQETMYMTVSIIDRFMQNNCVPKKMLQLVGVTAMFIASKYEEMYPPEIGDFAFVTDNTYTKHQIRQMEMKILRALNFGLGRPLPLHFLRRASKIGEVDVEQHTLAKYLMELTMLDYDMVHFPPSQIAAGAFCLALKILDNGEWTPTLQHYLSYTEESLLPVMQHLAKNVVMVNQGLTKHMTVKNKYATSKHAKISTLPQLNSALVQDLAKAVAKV
Chain of Cyclin-dependent kinase 1/cyclin B1 (P06493 whole entry): as the sequence (P06493 whole entry, looked up) above
Chain of Cyclin-dependent kinase 1/cyclin B1 (P14635 whole entry, further chain): as the sequence (P14635 whole entry, looked up) above

SMILES: Cn1cc(-c2csc(-c3c[nH]c4ccccc34)n2)c2cccnc21
- Activity (STO [1]): Active
- Activity (STO [2]): tde
- IC50 [3]: > 100 µM
- Activity (Meso2 [4]): Active
- Activity [5]: 41.9%
- Activity (Mus musculus [6]): 1%
- inhibition [7]: tde
- IC50 [8]: 40.2 µM
- inhibition (Meso2 [9]): Active
- inhibition in vivo at 50 mg/kg [10]: 75%
- Activity (Meso2 [11]): tde
- Activity [12]: 25.8%
- Activity [13]: 33.3%
- Activity (Meso2 [14]): tde
- Activity [15]: 19.9%
- Activity [16]: Active
- Activity [17]: 33.3%
- IC50 [18]: 0.75 µM
- Activity (STO [19]): Active
- inhibition (STO [20]): Active
- Activity [21]: 41.9%
- Activity [22]: Active
- Activity (Mus musculus [23]): Non-toxic
- IC50 [24]: 0.33 µM
- inhibition (STO [25]): Dose-dependent effect
- inhibition (STO [26]): Active
- Activity (STO [27]): tde
- Activity (Meso2 [28]): Active
- inhibition (Homo sapiens): Dose-dependent effect
- IC50 [29]: 4.11 µM
